Measurements taken from ChEMBL document CHEMBL3745597, “Fragment-Based Discovery of Subtype-Selective Adenosine Receptor Ligands from Homology Models” (J Med Chem, 2015).
Calls of active or inactive are those of the source. The rule behind the calls is not given here.

Columns and labels:
Adenosine receptor A3 [1] = target: T1, Adenosine receptor A3 (Homo sapiens, UniProt P0DMS8); assay: Displacement of CA200645 from human adenosine A3 receptor expressed in CHO CRE-SPAP cells incubated for 1 hr by fluorescence analysis; assay type: cell-based
T1 sequence (P0DMS8 whole entry, looked up): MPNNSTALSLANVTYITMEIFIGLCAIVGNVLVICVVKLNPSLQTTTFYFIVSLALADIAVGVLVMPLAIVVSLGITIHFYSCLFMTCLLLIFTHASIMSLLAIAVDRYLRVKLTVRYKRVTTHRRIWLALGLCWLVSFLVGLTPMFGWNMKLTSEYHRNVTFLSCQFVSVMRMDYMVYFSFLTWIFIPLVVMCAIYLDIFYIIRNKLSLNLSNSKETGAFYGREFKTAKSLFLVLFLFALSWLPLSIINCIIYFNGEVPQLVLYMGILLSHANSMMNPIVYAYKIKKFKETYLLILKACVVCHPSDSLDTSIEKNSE
How it was run: (§1)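 Live confluent CHO cells expressing A1AR or A3AR were washed into HEPES-buffered saline, pH 7.4. Increasing concentrations of competitor were added with 25 nM fluorescent xanthine ligand CA200645 and incubated 1 h at 37°C, then imaged for total intensity. IC50 was converted to Ki by Cheng-Prusoff using ligand KD 17.0 nM (A1) or 3.11 nM (A3). Values are mean of n experiments run in duplicate.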

Adenosine receptor A1 = target: T2, Adenosine receptor A1 (Homo sapiens, UniProt P30542); assay: Displacement of CA200645 from human adenosine A1 receptor expressed in CHO cells incubated for 1 hr by fluorescence analysis; assay type: cell-based; how it was run: as §1
T2 sequence (P30542 whole entry): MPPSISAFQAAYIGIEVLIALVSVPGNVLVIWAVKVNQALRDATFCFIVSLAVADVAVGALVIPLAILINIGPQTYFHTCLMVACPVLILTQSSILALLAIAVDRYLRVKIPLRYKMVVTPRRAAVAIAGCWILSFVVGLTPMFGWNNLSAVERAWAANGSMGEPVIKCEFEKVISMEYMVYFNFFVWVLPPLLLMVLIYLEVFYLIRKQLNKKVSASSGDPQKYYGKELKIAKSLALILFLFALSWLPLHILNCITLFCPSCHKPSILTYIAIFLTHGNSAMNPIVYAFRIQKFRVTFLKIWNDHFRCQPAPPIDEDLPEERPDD

[2] = target: Adenosine receptors; A1 & A3 (Homo sapiens) (UniProt P30542+P0DMS8); assay: Selectivity ratio of Ki for human adenosine A1 receptor expressed in CHO cells to Ki for human adenosine A3 receptor expressed in CHO CRE-SPAP cells; assay type: functional, cell-based
How it was run: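 Ratio of Ki at A1AR to Ki at A3AR. Both Ki values come from the live-cell CA200645 competition assay (25 nM tracer, 1 h, 37°C), with Cheng-Prusoff correction using KD 17.0 nM (A1) and 3.11 nM (A3).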

Adenosine receptor A2a [3] = target: T3, Adenosine receptor A2a (Homo sapiens, UniProt P29274); assay: Displacement of [3H]-ZM241385 from human adenosine A2A receptor expressed in HeLa cells at 10 uM; assay type: cell-based
T3 sequence (P29274 whole entry): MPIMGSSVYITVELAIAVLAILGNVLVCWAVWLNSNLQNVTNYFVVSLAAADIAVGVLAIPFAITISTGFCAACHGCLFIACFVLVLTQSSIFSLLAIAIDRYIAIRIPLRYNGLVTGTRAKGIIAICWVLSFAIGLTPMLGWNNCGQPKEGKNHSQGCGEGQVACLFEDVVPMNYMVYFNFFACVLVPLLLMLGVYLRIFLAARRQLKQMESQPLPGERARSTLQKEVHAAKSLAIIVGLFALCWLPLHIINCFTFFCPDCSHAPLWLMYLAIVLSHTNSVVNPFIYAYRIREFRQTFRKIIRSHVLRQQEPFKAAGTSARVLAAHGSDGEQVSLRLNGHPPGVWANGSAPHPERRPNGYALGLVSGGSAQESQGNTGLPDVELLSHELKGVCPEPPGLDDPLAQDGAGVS
How it was run: (§2)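 Human A2AAR expressed in transfected HeLa cells, with [3H]-ZM241385 as radioligand. Percent inhibition was measured at a single 10 µM concentration. Ki was determined only where displacement exceeded 50% at 10 µM.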

Adenosine receptor A3 [4] = target: T1, Adenosine receptor A3; assay: Competitive antagonist activity at YFP linked human adenosine A3 receptor expressed in CHO CRE-SPAP cells assessed as inhibition of NECA-induced receptor internalization preincubated for 30 mins followed by addition of NECA measured after 60 mins by H33342 staining-based fluorescence analysis; assay type: cell-based
How it was run: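 Cells stably expressing YFP-tagged A3AR, serum-free DMEM/F12 with 2 mM L-glutamine, preincubated 30 min at 37°C with a fixed 10 µM antagonist or with medium only. Rising NECA concentrations were then added for 60 min. Cells were fixed in 3% paraformaldehyde, nuclei stained with H33342 and imaged confocally. Read-out was YFP granule count per cell. Antagonist KD came from the Gaddum dose-ratio equation, n=5 run in triplicate.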

HeLa = assay: Selectivity ratio of Ki for human adenosine A2A receptor expressed in HeLa cells to Ki for human adenosine A3 receptor expressed in CHO CRE-SPAP cells; assay type: cell-based
Adenosine receptor A2a [5] = target: T3, Adenosine receptor A2a; assay: Displacement of [3H]-ZM241385 from human adenosine A2A receptor expressed in HeLa cells; assay type: cell-based; how it was run: as §2

| Ki (Adenosine receptor A3 [1]; read-out: pKi (converted)) | Ki (Adenosine receptor A1) | Ratio Ki [2] | Ki (Adenosine receptor A3 [1]; read-out: Ki) | pKi (Adenosine receptor A1; cho) | Activity (Adenosine receptor A2a [3]) | Kd (Adenosine receptor A3 [4]) | Ki (Adenosine receptor A2a [5]) | SMILES | Ratio Ki (HeLa) |
| --- | --- | --- | --- | --- | --- | --- | --- | --- | --- |
| 1.82 µM | 61.7 µM | 70 |  |  |  |  |  | CCc1cc2c(=O)[nH]c(C3CC3)nc2s1 |  |
| 0.138 µM | 0.347 µM | 2 |  |  |  |  |  | O=c1[nH]c(-c2ccco2)nc2scc(-c3ccco3)c12 |  |
| 2.4 µM | 3.16 µM | 1.2 |  |  |  |  |  | O=C(Nc1ccc2[nH]ncc2c1)c1ccc[nH]1 |  |
| 0.11 µM | 3.09 µM | 34 | 0.12 µM |  |  |  |  | COc1cccc2sc(NC(=O)c3cc4ccccc4s3)nc12 |  |
| 2.29 µM |  | > 38 |  | > 4 | inactive |  |  | CCc1cc2c(O)nc(N3CCCC3)nc2s1 |  |
| 0.0339 µM | 3.72 µM | 101 | 0.04 µM |  |  | 0.741 µM | 2.9 µM | O=C(Nc1nc(C2CC2)cs1)c1cc2ccccc2s1 | 72 |
| 0.398 µM | 1.95 µM | 4 |  |  |  |  |  | Cc1sc2nc(-c3ccoc3)[nH]c(=O)c2c1C |  |
| 0.38 µM | 2.82 µM | 5 |  |  |  |  |  | O=C(Nc1nc2c(s1)CCC2)c1cc2ccccc2s1 |  |
| 4.9 µM | 12.3 µM | 2 |  |  |  |  |  | CC(C)(C)C(=O)Nc1nc(C2CC2)cs1 |  |
| 13.5 µM | 75.9 µM | 6 |  |  |  |  |  | CCc1cc2c(O)ncnc2s1 |  |
| 0.105 µM | 2.95 µM | 29 | 0.12 µM |  | inactive |  |  | O=C(Nc1nc(C2CC2)cs1)c1ccoc1 |  |
| 0.55 µM | 56.2 µM | 102 |  |  | inactive | 0.741 µM |  | CCc1cc2c(=O)[nH]c(-c3ccoc3)nc2s1 |  |
| 2 µM | 22.9 µM | 14 |  |  |  |  |  | CCc1cc2c(O)nc(-c3ccncc3)nc2s1 |  |
| 2.19 µM | 29.5 µM | 24 |  |  |  |  |  | CSc1sc(NC(=O)C=C(C)C)nc1C |  |
| 0.331 µM | 6.17 µM | 16 |  |  |  |  |  | O=C(Nc1nc2ccccc2s1)c1cc2ccccc2s1 |  |
